For data set [1], the system named is NCI-H1581. Put plainly: Antiproliferative activity against FGFR1-amplified human NCI-H1581 cells after 72 hrs by CCK8/MTT assay. It counts as functional, cell-based. The note with it: NCI-H1581, 72 h. In general terms: Formazan colour is commonly taken as a measure of viable cells.
Data set [2] concerns the target Vascular endothelial growth factor receptor 2 (Homo sapiens, UniProt P35968). The data set is described as follows: Inhibition of recombinant human VEGFR2 using poly (Glu, Tyr) 4:1 as substrate after 60 mins by ELISA. (ELISA stands for enzyme-linked immunosorbent assay.)
Data set [3] concerns the target Fibroblast growth factor receptor 1 (Homo sapiens, UniProt P11362). Put plainly: Inhibition of recombinant human FGFR1 using poly (Glu, Tyr) 4:1 as substrate after 60 mins by ELISA.
Data set [4] in a line: Cmax in Sprague-Dawley rat at 1 mg/kg, iv. It counts as ADME, organism-based. Also noted: dose 1 mg/kg, route intravenous. The note with it: in vivo.
Data set [5] is described as follows: Cmax in Sprague-Dawley rat at 5 mg/kg, po. The class given is ADME, organism-based. Details: dose 5 mg/kg, route oral. The note with it: in vivo. Summed up: (§1)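 Male SD rats (n = 3) dosed orally by gavage at 5 mg/kg as a suspension in 0.5% CMC-Na. Quantified by LC-MS/MS. An IV arm (1 mg/kg) was run in parallel.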
A short description of data set [6]: Tmax in Sprague-Dawley rat at 5 mg/kg, po. The class given is ADME, organism-based. The note with it: in vivo. In short, it runs like this:
as §1

Data set [7] can be described thus: Half life in Sprague-Dawley rat at 1 mg/kg, iv. The class given is ADME, organism-based. The note with it: in vivo.
Data set [8] is described as follows: AUC (0 to infinity) in Sprague-Dawley rat at 1 mg/kg, iv. The class given is ADME, organism-based. Also noted: dose 1 mg/kg, time infinity, route intravenous. The note with it: in vivo.
The nature of data set [9]: AUC (0 to infinity) in Sprague-Dawley rat at 5 mg/kg, po. It counts as ADME, organism-based. Details: dose 5 mg/kg, route oral, time infinity. The note with it: in vivo. In short, it runs like this:
as §1

The nature of data set [10]: Clearance in Sprague-Dawley rat at 1 mg/kg, iv. The class given is ADME, organism-based. The note with it: in vivo.
Data set [11] can be described thus: Volume of distribution at steady state in Sprague-Dawley rat at 1 mg/kg, iv. The class given is ADME, organism-based. The note with it: in vivo, read-out: Vdss.
The nature of data set [12]: Oral bioavailability in Sprague-Dawley rat at 5 mg/kg. The class given is ADME, organism-based. The note with it: in vivo. In short, it runs like this: as §1
Data set [13] relates to NCI-H1581. Put plainly: Antitumor activity against human NCI-H1581 cells xenografted in nude mouse assessed as tumor growth inhibition at 20 mg/kg administered as qd for 21 days measured on day 21 post last dose relative to vehicle-treated control. It counts as functional. The note with it: NCI-H1581, 504 h, read-out: TGI. Background: In xenograft studies the graft and the host belong to different species.

A short description of data set [14]: cells. The note with it: Homo sapiens, KG-1, 72 h.
Data set [15] can be described thus: cells. The note with it: Homo sapiens, SNU-16, 72 h.
A short description of data set [16]: cells. The note with it: Homo sapiens, RT-112, 72 h.

Each structure is given as a SMILES string.

Sequence of Fibroblast growth factor receptor 1 (P11362 whole entry): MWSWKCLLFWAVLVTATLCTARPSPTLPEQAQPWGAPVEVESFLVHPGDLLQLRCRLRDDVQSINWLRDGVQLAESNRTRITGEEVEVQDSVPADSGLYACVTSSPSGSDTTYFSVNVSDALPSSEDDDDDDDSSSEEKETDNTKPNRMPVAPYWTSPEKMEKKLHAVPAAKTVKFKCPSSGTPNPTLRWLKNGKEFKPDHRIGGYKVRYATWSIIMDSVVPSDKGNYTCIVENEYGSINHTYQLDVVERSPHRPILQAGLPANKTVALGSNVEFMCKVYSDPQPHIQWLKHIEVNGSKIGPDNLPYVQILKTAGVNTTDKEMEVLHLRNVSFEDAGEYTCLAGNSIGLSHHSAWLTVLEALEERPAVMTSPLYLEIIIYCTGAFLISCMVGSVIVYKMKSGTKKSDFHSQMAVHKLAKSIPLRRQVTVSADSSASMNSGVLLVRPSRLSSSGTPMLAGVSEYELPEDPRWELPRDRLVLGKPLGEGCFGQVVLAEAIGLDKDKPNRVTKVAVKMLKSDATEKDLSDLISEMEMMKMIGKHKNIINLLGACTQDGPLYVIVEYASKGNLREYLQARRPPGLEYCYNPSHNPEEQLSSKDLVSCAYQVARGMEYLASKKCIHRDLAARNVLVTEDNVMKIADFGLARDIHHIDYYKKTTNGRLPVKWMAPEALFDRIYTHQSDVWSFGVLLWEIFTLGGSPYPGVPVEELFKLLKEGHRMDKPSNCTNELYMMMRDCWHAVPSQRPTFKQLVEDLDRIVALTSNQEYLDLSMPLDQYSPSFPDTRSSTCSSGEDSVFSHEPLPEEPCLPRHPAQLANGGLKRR
Sequence of Vascular endothelial growth factor receptor 2 (P35968 whole entry): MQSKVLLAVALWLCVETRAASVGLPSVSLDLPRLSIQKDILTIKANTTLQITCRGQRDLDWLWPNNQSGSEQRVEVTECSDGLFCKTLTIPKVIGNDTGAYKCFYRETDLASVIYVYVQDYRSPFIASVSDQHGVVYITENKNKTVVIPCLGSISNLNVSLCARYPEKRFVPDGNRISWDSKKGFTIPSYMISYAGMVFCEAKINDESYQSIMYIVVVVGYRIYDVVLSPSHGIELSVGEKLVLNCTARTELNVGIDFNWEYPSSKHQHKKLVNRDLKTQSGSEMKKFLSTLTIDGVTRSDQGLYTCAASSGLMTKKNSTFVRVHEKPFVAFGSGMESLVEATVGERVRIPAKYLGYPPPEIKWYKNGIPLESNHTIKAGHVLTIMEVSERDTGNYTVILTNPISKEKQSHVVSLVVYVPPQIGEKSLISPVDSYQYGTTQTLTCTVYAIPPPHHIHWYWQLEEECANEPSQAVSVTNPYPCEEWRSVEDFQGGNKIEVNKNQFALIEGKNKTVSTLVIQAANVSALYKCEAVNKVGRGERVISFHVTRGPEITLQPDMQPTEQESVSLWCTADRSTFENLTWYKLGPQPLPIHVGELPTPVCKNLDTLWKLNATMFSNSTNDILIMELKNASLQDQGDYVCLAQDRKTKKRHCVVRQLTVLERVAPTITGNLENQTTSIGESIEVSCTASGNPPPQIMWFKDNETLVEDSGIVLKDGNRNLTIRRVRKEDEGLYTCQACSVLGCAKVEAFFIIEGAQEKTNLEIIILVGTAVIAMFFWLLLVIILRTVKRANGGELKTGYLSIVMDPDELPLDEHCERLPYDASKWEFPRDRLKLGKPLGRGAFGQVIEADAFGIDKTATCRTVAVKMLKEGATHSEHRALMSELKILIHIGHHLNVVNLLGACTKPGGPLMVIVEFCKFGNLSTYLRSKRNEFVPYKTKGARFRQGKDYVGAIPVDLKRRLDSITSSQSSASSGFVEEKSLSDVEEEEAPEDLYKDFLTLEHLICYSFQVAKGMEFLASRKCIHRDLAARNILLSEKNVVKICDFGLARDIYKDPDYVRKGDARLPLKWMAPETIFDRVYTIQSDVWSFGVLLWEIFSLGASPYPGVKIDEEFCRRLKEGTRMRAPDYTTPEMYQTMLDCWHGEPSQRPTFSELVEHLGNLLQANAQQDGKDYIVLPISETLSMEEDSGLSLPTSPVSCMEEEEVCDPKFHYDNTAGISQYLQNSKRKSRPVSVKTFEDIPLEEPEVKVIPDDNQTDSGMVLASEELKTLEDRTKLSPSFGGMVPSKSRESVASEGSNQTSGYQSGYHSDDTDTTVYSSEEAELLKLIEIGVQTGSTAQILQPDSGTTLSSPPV

In the case of `CC(Oc1ccc2[nH]nc(-c3nc4cc(N5CCCCC5)ccc4[nH]3)c2c1)c1c(Cl)cncc1Cl` (stereo not drawn), half-maximal inhibition in data set [1] (IC50) was put at 14.1 nM.

Turning to `CC(Oc1ccc2[nH]nc(-c3nc4ccccc4[nH]3)c2c1)c1c(Cl)cncc1Cl` (stereo not drawn), half-maximal inhibition in data set [1] (IC50) was put at 403 nM.

As to `C[C@H](Oc1ccc2[nH]nc(-c3nc4cc(CCO)ccc4[nH]3)c2c1)c1c(Cl)cncc1Cl`, the IC50 (commonly the concentration at which inhibition is half-maximal) in [1] is over 100 nM.

With `CC(Oc1ccc2[nH]nc(-c3nc4cc(N5C[C@@H](C)N[C@@H](C)C5)ccc4[nH]3)c2c1)c1c(Cl)cncc1Cl` (stereo partly drawn), the IC50 in data set [1] came to 1.9 nM; in [2] it was 9 nM.

Take `CC(Oc1ccc2[nH]nc(-c3nc4cc(CCO)ccc4[nH]3)c2c1)c1c(Cl)cncc1Cl` (stereo not drawn): the IC50 is 3.3 nM in data set [1] and 12.6 nM in data set [2].

Turning to `c1cc(COc2ccc3[nH]nc(-c4nc5cc(N6CCCCC6)ccc5[nH]4)c3c2)ccn1`, it took 5020 nM to reach half-maximal inhibition in [1] (IC50).

Compound `COc1ccc2[nH]c(-c3n[nH]c4ccc(OC(C)c5c(Cl)cncc5Cl)cc34)nc2c1` (stereo not drawn) registered an IC50 in [1] of 315 nM.

Compound `c1cncc(COc2ccc3[nH]nc(-c4nc5cc(N6CCCCC6)ccc5[nH]4)c3c2)c1` came in with an IC50 in [1] of 1860 nM.

On to `CC(Oc1ccc2[nH]nc(-c3nc4cc(NCCN(C)C)ccc4[nH]3)c2c1)c1c(Cl)cncc1Cl` (stereo not drawn), for which the IC50 in [1] amounted to 1.1 nM.

`CC(Oc1ccc2[nH]nc(-c3nc4cc(N5CCC(N6CCCCC6)CC5)ccc4[nH]3)c2c1)c1c(Cl)cncc1Cl` (stereo not drawn) had an IC50 in data set [1] of 10.3 nM.

Consider `Fc1ccc2c(-c3nc4cc(N5CCC(N6CCCCC6)CC5)ccc4[nH]3)[nH]nc2c1`, for which the IC50 in [3] worked out at 20.3 nM; in data set [1], 749 nM; in [2], 16.4 nM.

Consider `CC(Oc1ccc2[nH]nc(-c3nc4c(N5CCCCC5)cccc4[nH]3)c2c1)c1c(Cl)cncc1Cl` (stereo not drawn), for which, in data set [3], the IC50 was over 1000 nM.

`CC(Oc1ccc2[nH]nc(-c3nc4cc(N5CCCN(C)CC5)ccc4[nH]3)c2c1)c1c(Cl)cncc1Cl` (stereo not drawn): the IC50 in data set [1] turned out to be 8.1 nM.

Compound `c1ccc(COc2ccc3[nH]nc(-c4nc5cc(N6CCCCC6)ccc5[nH]4)c3c2)nc1` returned an IC50 in data set [1] of 1230 nM.

`C[C@H](Oc1ccc2[nH]nc(-c3nc4cc(N5CCN(C)CC5)ccc4[nH]3)c2c1)c1c(Cl)cncc1Cl`: the results for the IC50 in data set [3] and in data set [1] were 9.4 nM and 130 nM, respectively.

`CNc1ccc2[nH]c(-c3n[nH]c4ccc(OC(C)c5c(Cl)cncc5Cl)cc34)nc2c1` (stereo not drawn) had an IC50 in data set [1] of 5.5 nM.

On to `CC(Oc1ccc2[nH]nc(-c3nc4cc(N5CCCCC5)ccc4[nH]3)c2c1)c1c(Cl)ccnc1Cl` (stereo not drawn), for which, in [1], the IC50 was determined as 30.8 nM.

`Cc1cccc2[nH]c(-c3n[nH]c4ccc(OC(C)c5c(Cl)cncc5Cl)cc34)nc12` (stereo not drawn) had an IC50 in [1] of over 10000 nM.

For `CC(Oc1ccc2[nH]nc(-c3nc4ccccc4s3)c2c1)c1c(Cl)cncc1Cl` (stereo not drawn), in data set [1], the IC50 was over 10000 nM.

Regarding `CC(Oc1ccc2[nH]nc(-c3nc4cc(C5CCN(C)CC5)ccc4[nH]3)c2c1)c1c(Cl)cncc1Cl` (stereo not drawn), the results for the IC50 in [1] and in [2] were 1.6 nM and 7.8 nM, respectively.

Regarding `CC(Oc1ccc2[nH]nc(-c3nc4cc(F)ccc4[nH]3)c2c1)c1c(Cl)cncc1Cl` (stereo not drawn), half-maximal inhibition in data set [1] (IC50) required 582 nM.

In [1], `CC(Oc1ccc2[nH]nc(-c3cc4ccccc4[nH]3)c2c1)c1c(Cl)cncc1Cl` (stereo not drawn) had an IC50 of 817 nM.

`CCC(Oc1ccc2[nH]nc(-c3nc4cc(N5CCCCC5)ccc4[nH]3)c2c1)c1c(Cl)cncc1Cl` (stereo not drawn): it took 380 nM to reach half-maximal inhibition in data set [1] (IC50).

With `CC(Oc1ccc2[nH]nc(-c3nc4cc(N(C)C(=O)CN(C)C)ccc4[nH]3)c2c1)c1c(Cl)cncc1Cl` (stereo not drawn), the IC50 in [1] came out at 0.8 nM; in [2] it was 2.5 nM.

In data set [1], `CC(Oc1ccc2[nH]nc(-c3nc4ccccc4o3)c2c1)c1c(Cl)cncc1Cl` (stereo not drawn) yielded an IC50 of 3040 nM.

As to `CC(Oc1ccc2[nH]nc(-c3nc4cc(N5CCN(C)CC5)ccc4[nH]3)c2c1)c1c(Cl)cncc1Cl` (stereo not drawn), the IC50 in [3] is 1 nM; in data set [1], 1 nM; in [2] it was 8 nM.

As for `Clc1cnccc1COc1ccc2[nH]nc(-c3nc4cc(N5CCCCC5)ccc4[nH]3)c2c1`, in data set [1], half-maximal inhibition (IC50) was put at 3070 nM.

With `COCCNc1ccc2[nH]c(-c3n[nH]c4ccc(OC(C)c5c(Cl)cncc5Cl)cc34)nc2c1` (stereo not drawn), the IC50 in data set [1] is 1.2 nM.

With `CCN1CCN(c2ccc3[nH]c(-c4n[nH]c5ccc(OC(C)c6c(Cl)cncc6Cl)cc45)nc3c2)CC1` (stereo not drawn), the IC50 in data set [1] was 5.9 nM.

In the case of `C[C@@H](Oc1ccc2[nH]nc(-c3nc4cc(CCO)ccc4[nH]3)c2c1)c1c(Cl)cncc1Cl`, the IC50 in [1] came to 1.4 nM. In addition, the Cmax – broadly, the maximum level reached in the sampled fluid or tissue – in [4] was 735 ng/mL; in data set [5], 195 ng/mL. The Tmax (usually the time at which the peak concentration occurs) in data set [6] came out at 0.8 h. Moreover, the half-life (as a rule, how long it takes for the measured level to halve) in data set [7] is 7.3 h. For the same compound, the AUC(0-inf) (commonly the area under the concentration-time curve extrapolated to infinity) came out at 582 ng·h/mL in data set [8] and 664 ng·h/mL in data set [9]. In addition, the clearance – broadly, the volume of plasma or blood freed of the substance per unit of time – in data set [10] is 28.3 mL/min/kg. Moreover, in data set [11], the Vd amounted to 17.6 L/kg. Besides, in data set [12], the bioavailability (usually dose-corrected exposure relative to a reference, in per cent) was 22%.

Regarding `COc1cc(CCc2cc(NC(=O)c3ccc(N4C[C@@H](C)N[C@@H](C)C4)cc3)n[nH]2)cc(OC)c1` [FEXAGRATINIB], the IC50 in data set [1] came out at 92.1 nM; in data set [14], 6.4 nM; in data set [15], 13.4 nM; in data set [16] it was 88.4 nM. Further, the inhibition in vivo at 20 mg/kg in data set [13] was 73.9%.

Regarding `Cc1ccc2[nH]c(-c3n[nH]c4ccc(OC(C)c5c(Cl)cncc5Cl)cc34)nc2c1` (stereo not drawn), in [1], 922 nM corresponded to half-maximal inhibition (IC50).

For `C[C@@H](Oc1ccc2[nH]nc(/C=C/c3cnn(CCO)c3)c2c1)c1c(Cl)cncc1Cl` [LY-2874455], the figures for the IC50 in data set [1] and in data set [2] were under 0.5 nM and 5.8 nM, respectively.

As for `CC(Oc1ccc2[nH]nc(-c3nc4cc(N5CCOCC5)ccc4[nH]3)c2c1)c1c(Cl)cncc1Cl` (stereo not drawn), the IC50 in [1] was 2.2 nM.

In the case of `Clc1cncc(Cl)c1COc1ccc2[nH]nc(-c3nc4cc(N5CCCCC5)ccc4[nH]3)c2c1`, inhibition in data set [1] was half-maximal at 159 nM (IC50).

These data come from ChEMBL document CHEMBL3826910, “Discovery of 3-(5'-Substituted)-Benzimidazole-5-(1-(3,5-dichloropyridin-4-yl)ethoxy)-1H-indazoles as Potent Fibroblast Growth Factor Receptor Inhibitors: Design, Synthesis, and Biological Evaluation” (J Med Chem, 2016).
